Measured values: PubChem BioAssay
Active and inactive are the calls of the source.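 How the source made its calls, unless noted: active means compounds giving at least 50% inhibition in the cell-based MKP-3 phosphatase rescue imaging test; inactive means the rest.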

Columns and labels:
[1] = inhibitors of TNFa-induced NFkB p65 translocation, primary screen, imaging, HUVEC, MLSMR starter and 10KST1 sets (AID 438;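 active means inhibition above 20% together with a positive visual image hit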;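 further: compound added about 3h40 before a 20 min TNFalpha stimulation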;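 on inhibition: signal is the nuclear over cytoplasmic p65 intensity ratio per well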); conditions: HUVEC TNFa-induced p65 nuclear translocation; cell count: measured here: nuclei count (cytotoxicity indicator), at 2.08 µM; inhibition: at 2 µM, stronger effect = higher value, 0% TNFa-plus-vehicle, 100% no-TNFa wells
[2] = inhibitors of E-selectin induction by TNFa, primary screen, imaging, HUVEC, immunofluorescence, MLSMR starter and 10KST1 sets (AID 487;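 active means visually confirmed hit in the image check and inhibition above 20%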;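 on inhibition: signal is fraction of cell area covered by stained E-selectin grains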;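 on nuclei count: 100% = median nuclei count of all wells on the same plate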); conditions: HUVEC TNFalpha-induced E-selectin immunofluorescence imaging, at 2 µM; inhibition: stronger effect = higher value; nuclei count: measured here: cell number, toxicity
[3] = DUSP6 inhibitors restoring Erk phosphorylation by chemical complementation, primary imaging in DUSP6-transfected HeLa (AID 609); conditions: HeLa MKP-3 transfected, phospho-Erk imaging KS statistic, at 10 µM, cells stimulated with TPA for 15 min;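 on inhibition: phospho-Erk level distribution per well compared with pooled transfected vehicle control wells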
[4] = molecular target: Dual specificity protein phosphatase 6 (Homo sapiens) (UniProt Q16828); assay: as above; conditions: HeLa MKP-3 transfected, phospho-Erk imaging KS statistic; at 10 µM; stronger effect = higher value; cells stimulated with TPA for 15 min
[5] = molecular target: Voltage-gated potassium channel subunit beta-2 (Rattus norvegicus) (UniProt P62483); assay: KvBeta enzyme negative modulators, primary screen, biochemical, NADPH fluorescence (AID 622;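 active means fluorescence slope higher than the sample average by over 3 SD, cut at about -0.22 in these data, passing the limit was not always enough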;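 further: slope of raw intensity against log time taken from 70 to 1610 s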); conditions: recombinant KvBeta, 4-cyanobenzaldehyde reduction, at 10 µM, stronger effect = higher value
[6] = molecular target: Voltage-gated potassium channel subunit beta-2 (Rattus norvegicus) (UniProt P62483); assay: KvBeta positive modulators, primary screen, biochemical, NADPH fluorescence (AID 623;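 active means NADPH fluorescence slope more negative than the mean of all samples by about 3 SD, 99.7% confidence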;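 further: fluorescence intensity change per second fitted from 20 to 320 s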); conditions: Recombinant KvBeta, NADPH fluorescence decrease slope, 10 min; at 10 µM; stronger effect = lower value
[7] = molecular target: Alpha-2C adrenergic receptor (Homo sapiens) (UniProt P18825); assay: modulators of alpha2C/GIRK thallium flux, primary screen, cell-based, HEK293 alpha2C/GIRK1/2 (AID 624;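 active means fluorescence slope after compound addition differing from the mean of all screened samples at 99.7% confidence, in either direction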;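 further: slope of fluorescence ratio to pre-addition baseline per second over 15 to 24 s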); conditions: thallium flux BTC fluorescence, at 10 µM, actives lie on both sides
[8] = inhibitors of larval lipid processing in zebrafish, primary screen, whole organism, PED6 fluorescence, gall bladder and intestine (AID 686;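 active means a full or partial loss of lipid-probe fluorescence in the fish gall bladder, intestine or both, judged by eye; inactive means no fluorescence loss, or compound toxic to the fish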;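 further: larvae 5 to 7 days old with five fish per well; signal comes from phospholipase A2 cleavage of quenched PED6 carried via bile; overnight exposure to compound and PED6 before scoring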); conditions: Zebrafish larvae PED6 lipid processing, fluorescence scoring; screened at 20 µM (by protocol)
Summary of the method: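 Also added: quenched phospholipase substrate PED6, 100 nM final, ingested by larvae; System: zebrafish larvae, 5-7 d; Quantity: 5 larvae per well; Compound: 20 µM single dose; Schedule: overnight compound and PED6 incubation; Read-out: visual per-well fluorescence inhibition score; Measured by: By-eye fluorescence microscopy; Medium: E3.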

[9] = inhibitors of Chlamydomonas gravitaxis, primary screen, whole organism, Chlamydomonas reinhardtii, WT vs cilia-less mutant, absorbance, 96-well (AID 463189;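 active means inhibition at or above 50% relative to wild type and mutant plate controls; inactive means inhibition below 50%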;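 further: 0% = wild type cc124 cells in DMSO and 100% = ciliumless bld1 mutant cells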); conditions: OD600 absorbance, 2 days, at 10 µM, stronger effect = higher value
[10] = measured here: cell density z-score
[11] = measured here: nuclear c-Myc green intensity z-score
[12] = measured here: nuclear pErk red intensity z-score, stronger effect = higher value

Sequence of Alpha-2C adrenergic receptor (Homo sapiens) (P18825 whole entry, looked up): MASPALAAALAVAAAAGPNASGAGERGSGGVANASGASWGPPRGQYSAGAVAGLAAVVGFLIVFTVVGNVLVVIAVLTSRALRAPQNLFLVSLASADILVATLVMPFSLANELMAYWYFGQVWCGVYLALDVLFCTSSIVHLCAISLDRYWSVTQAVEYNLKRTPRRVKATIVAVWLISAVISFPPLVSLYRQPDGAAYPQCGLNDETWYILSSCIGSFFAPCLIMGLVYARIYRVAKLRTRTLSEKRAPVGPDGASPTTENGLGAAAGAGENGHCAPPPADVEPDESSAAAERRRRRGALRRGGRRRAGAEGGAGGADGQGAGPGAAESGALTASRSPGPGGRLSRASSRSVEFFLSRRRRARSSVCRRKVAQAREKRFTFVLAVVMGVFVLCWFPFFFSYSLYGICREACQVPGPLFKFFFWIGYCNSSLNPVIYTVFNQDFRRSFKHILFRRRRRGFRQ
Sequence of Voltage-gated potassium channel subunit beta-2 (Rattus norvegicus) (P62483 whole entry, looked up): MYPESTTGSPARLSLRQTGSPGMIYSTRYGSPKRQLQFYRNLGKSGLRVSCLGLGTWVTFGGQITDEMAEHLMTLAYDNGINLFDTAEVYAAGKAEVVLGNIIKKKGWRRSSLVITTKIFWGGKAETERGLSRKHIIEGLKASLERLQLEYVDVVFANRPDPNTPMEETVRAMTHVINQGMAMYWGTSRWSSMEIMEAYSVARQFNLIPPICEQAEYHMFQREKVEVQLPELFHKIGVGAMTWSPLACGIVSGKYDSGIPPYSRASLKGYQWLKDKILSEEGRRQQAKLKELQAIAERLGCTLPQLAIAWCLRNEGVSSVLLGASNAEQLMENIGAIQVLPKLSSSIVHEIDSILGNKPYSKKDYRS
Sequence of Dual specificity protein phosphatase 6 (Homo sapiens) (Q16828 whole entry, looked up): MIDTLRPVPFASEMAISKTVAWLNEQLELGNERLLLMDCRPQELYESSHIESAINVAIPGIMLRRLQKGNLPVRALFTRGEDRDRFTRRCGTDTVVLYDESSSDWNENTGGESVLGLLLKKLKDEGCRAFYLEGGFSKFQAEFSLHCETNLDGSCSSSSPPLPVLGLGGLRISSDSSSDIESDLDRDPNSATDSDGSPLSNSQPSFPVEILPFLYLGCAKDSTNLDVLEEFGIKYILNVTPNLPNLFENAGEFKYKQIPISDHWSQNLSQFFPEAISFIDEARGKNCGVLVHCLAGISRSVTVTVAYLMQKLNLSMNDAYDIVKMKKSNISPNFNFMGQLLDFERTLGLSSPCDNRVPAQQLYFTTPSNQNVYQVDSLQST

Structure (SMILES)	cell count [1]	inhibition [1]	inhibition [2]	nuclei count [2]	z-score [3, 10]	z-score [3, 11]	z-score [3, 12]	inhibition [4]	fluorescence slope [5]	NADPH fluorescence slope [6]	slope [7]	outcome [8]	inhibition [9]
Cc1c(/C(O)=C2\C(=O)C(=O)N(CCN(C)C)C2c2cccnc2)cnn1-c1ccccc1 (configuration not stated)	512	-1.7% (inactive)	-140% (inactive)	139%	1.11	-1.54	0.165	-8.76% (inactive)	-0.564 (inactive)	-7.1e-05 (inactive)	0.00465 (inactive)	inactive	-1.73% (inactive)
CN1CCC2(CC1)C1CN(C)CC=C1C(C#N)=C(N)C2(C#N)C#N (configuration not stated)	542	-8.9% (inactive)	-165% (inactive)	198%	-1.09	0.771	1.17	2.46% (inactive)	-0.349 (inactive)	-8.7e-06 (inactive)	0.0029 (inactive)	inactive	11.5% (inactive)
O=C(NCc1ccco1)c1ccc(=O)oc1	352	-6% (inactive)	-89.9% (inactive)	167%	0.958	0.118	-1.31	23.4% (inactive)	-0.471 (inactive)	-0.000178 (inactive)	0.00508 (inactive)	inactive	2.62% (inactive)
COCc1cc(C)nc(SCC(=O)Nc2ccc(C)c(C)c2)c1C#N	618	-2.6% (inactive)	-92.9% (inactive)	161%	-2.03	0.714	1.02	5.65% (inactive)	-0.269 (inactive)	-9.9e-06 (inactive)	0.00532 (inactive)	inactive	-8.23% (inactive)
CCN=C1SC(C(=O)Nc2ccc(Cl)c(Cl)c2)CC(=O)N1CC (configuration not stated)	388	-0.4% (inactive)	-56.6% (inactive)	133%	1.74	-1.1	-1.57	7.42% (inactive)	-0.423 (inactive)	-0.000131 (inactive)	0.00577 (inactive)	inactive	0.946% (inactive)
CCN(CC)CCN1C(=O)C(=O)/C(=C(/O)c2ccc(Cl)cc2)C1c1ccncc1 (configuration not stated)	358	3.7% (inactive)	-38.6% (inactive)	64.8%	-0.384	0.846	-1.58	26.6% (inactive)	-0.357 (inactive)	-2e-05 (inactive)	0.00633 (inactive)	inactive	21.1% (inactive)
Cc1cc(C)n(Cc2ccc(C(=O)NCCC3=CCCCC3)o2)n1	333	-8% (inactive)	-28.7% (inactive)	119%	0.702	0.069	-0.61	8.76% (inactive)	-0.456 (inactive)	-0.000101 (inactive)	0.00523 (inactive)	inactive	16.8% (inactive)
CCCCn1c(O)c(C=NCCCN(C)C)c(=O)[nH]c1=O	445	4.1% (inactive)	-38.4% (inactive)	117%	1.16	-1.01	-0.649	4.25% (inactive)	-0.44 (inactive)	2.3e-06 (inactive)	0.0074 (inactive)	inactive	10.3% (inactive)
COc1ccc(C(=O)CSC2=C(C#N)C3(CCCCC3)C(C#N)=C(N)N2)cc1	705	-13.2% (inactive)	-25.4% (inactive)	192%	-0.688	1.18	0.232	2.71% (inactive)	-0.393 (inactive)	-3.2e-05 (inactive)	0.00422 (inactive)	inactive	-3.04% (inactive)
CCN(CC)CCCn1c(C)cc2c(c1=O)C(c1ccccc1)C(C#N)=C(N)O2 (configuration not stated)	417	11.8% (inactive)	-54.2% (inactive)	140%	-0.637	0.212	1.28	0.671% (inactive)	-0.395 (inactive)	-3.1e-05 (inactive)	0.0067 (inactive)	inactive	-1.93% (inactive)
COc1cc([C@@H]2[C@H]3CNCC=C3C(C#N)=C(N)C2(C#N)C#N)ccc1OC(C)C	520	-3.4% (inactive)	-13.2% (inactive)	156%	-0.404	-0.17	-2.38	2.46% (inactive)	-0.251 (inactive)	7.5e-06 (inactive)	0.00559 (inactive)	inactive	-1.69% (inactive)
CC/C(C)=C1\SC(N2CCN(C(C)=O)CC2)=NC1=O	475	-8.5% (inactive)	-322% (inactive)	208%	-0.503	-0.13	0.531	4.37% (inactive)	-0.377 (inactive)	-3.8e-06 (inactive)	0.00493 (inactive)	inactive	-1.03% (inactive)
CCCCCCC(=O)N1CCN(c2cc3c(cc2F)c(=O)c(C(=O)O)cn3CC)CC1	402	6% (inactive)	-166% (inactive)	224%	-1.36	0.0882	0.161	6.04% (inactive)	-0.0683 (inactive)	-1.7e-05 (inactive)	0.0054 (inactive)	inactive	4.18% (inactive)
COc1ccccc1-c1nnc2sc(C3CCCCC3)nn12	531	-12.5% (inactive)	-318% (inactive)	161%	-0.671	0.45	0.848	-0.674% (inactive)	-0.405 (inactive)	-0.000298 (inactive)	0.00423 (inactive)	active; no signal in intestine only	11.6% (inactive)
